# Laboratory results as given in ChEMBL document CHEMBL1144458, “Aminothiazole inhibitors of HCV RNA polymerase” (Bioorg Med Chem Lett, 2005).
# How the values were obtained:
# [1] = target: RNA-directed RNA polymerase (Hepacivirus hominis, UniProt O39930); assay: Inhibitory concentration against RNA dependent RNA polymerase nonstructural protein 5B of hepatitis C virus
# Outline: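 HCV NS5B D55 construct (6 nM), scintillation proximity assay: biotinylated oligoG12/polyC template-primer with GTP plus [3H]-GTP, in 20 mM HEPES pH 7.3, 7.5 mM DTT, 10 mM MgCl2, 60 mM NaCl, BSA, and RNasin, for 50 min at room temperature. Stopped with streptavidin SPA beads plus 100 mM EDTA; incorporated label counted. IC50 from single experiments over 11 serial 2-fold dilutions.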
# Cytochrome P450 2D6 = Cytochrome P450 2D6 (Homo sapiens, UniProt P10635); assay: Inhibitory concentration against Cytochrome P450 2D6; format: ADME
# Sequence of Cytochrome P450 2D6 (P10635 whole entry): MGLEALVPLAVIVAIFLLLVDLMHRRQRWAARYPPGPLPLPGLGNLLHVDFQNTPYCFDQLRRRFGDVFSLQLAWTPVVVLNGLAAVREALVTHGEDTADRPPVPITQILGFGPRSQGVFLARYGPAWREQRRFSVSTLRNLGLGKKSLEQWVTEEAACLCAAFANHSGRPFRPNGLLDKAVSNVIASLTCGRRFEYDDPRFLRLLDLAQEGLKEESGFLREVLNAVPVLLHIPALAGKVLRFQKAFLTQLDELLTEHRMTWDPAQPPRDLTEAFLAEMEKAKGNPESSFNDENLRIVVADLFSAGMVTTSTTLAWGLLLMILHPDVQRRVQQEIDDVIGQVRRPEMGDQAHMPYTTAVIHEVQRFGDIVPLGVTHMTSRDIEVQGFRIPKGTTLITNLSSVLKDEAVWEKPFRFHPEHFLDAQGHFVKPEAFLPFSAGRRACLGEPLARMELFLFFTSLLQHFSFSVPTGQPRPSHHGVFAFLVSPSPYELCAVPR
# Cytochrome P450 3A4 = Cytochrome P450 3A4 (Homo sapiens, UniProt P08684); assay: Inhibitory concentration against Cytochrome P450 3A4; format: ADME
# Sequence of Cytochrome P450 3A4 (P08684 whole entry): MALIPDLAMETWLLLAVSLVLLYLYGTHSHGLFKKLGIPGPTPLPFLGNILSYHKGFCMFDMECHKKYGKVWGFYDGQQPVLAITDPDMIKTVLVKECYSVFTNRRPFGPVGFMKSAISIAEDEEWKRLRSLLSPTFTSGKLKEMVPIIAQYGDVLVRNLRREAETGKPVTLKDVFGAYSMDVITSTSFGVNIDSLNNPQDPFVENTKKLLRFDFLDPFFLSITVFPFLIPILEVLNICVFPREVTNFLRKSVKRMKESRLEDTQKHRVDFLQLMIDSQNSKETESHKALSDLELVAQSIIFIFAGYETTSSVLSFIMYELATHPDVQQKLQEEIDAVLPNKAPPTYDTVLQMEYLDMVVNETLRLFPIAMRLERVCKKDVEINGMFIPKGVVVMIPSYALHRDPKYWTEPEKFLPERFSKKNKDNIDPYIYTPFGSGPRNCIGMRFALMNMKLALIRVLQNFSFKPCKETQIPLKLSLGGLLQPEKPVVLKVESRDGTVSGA
# [2] = Permeability determined in Caco-2 experiment; format: ADME; details: human, read-out: Permeability
# [3] = Clearance rate from human hepatocytes; format: ADME, Liver, Hepatocyte
# Sequence of RNA-directed RNA polymerase (O39930 whole entry): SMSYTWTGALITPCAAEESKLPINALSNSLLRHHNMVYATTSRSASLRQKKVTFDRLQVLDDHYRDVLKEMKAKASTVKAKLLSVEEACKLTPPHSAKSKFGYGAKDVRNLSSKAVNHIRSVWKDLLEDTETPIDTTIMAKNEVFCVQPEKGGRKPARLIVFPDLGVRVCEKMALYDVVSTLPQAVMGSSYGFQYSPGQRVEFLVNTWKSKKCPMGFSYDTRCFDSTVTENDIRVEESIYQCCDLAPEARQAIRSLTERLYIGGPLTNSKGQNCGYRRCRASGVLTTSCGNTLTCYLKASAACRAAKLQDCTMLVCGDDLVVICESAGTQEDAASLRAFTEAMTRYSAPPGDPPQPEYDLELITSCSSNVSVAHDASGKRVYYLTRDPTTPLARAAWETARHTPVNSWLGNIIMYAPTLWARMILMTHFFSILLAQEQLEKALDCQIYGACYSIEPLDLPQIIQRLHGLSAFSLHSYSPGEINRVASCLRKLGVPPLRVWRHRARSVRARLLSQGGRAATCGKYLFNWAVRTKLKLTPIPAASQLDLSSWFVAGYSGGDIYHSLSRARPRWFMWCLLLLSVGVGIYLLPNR
IC50 [1],SMILES,further results
6 µM,"C[C@@H]1C[C@@H](N(C(=O)c2ccc(Oc3ccccc3)cc2)c2ncc(C(=O)O)s2)CC(C)(C)C1 (single isomer, unassigned)",
7 µM,O=C(O)c1cnc(N(C(=O)c2ccc(OCc3cccs3)cc2)C2CCCCC2)s1,
2.8 µM,CC(C)(C)[C@H]1CC[C@@H](N(C(=O)c2ccc(Oc3ccccc3)cc2)c2nc(C(=O)O)cs2)CC1 (stereo in doubt; cis),
3.4 µM,CC(C)(C)[C@H]1CC[C@H](N(C(=O)c2ccc(Oc3ccccc3)cc2)c2ncc(C(=O)O)s2)CC1 (stereo in doubt; cis),
6 µM,CC(C)(C)[C@H]1CC[C@H](N(C(=O)c2ccc(Oc3ccccc3)cc2)c2ncc(C(=O)O)s2)CC1 (stereo in doubt; trans),
10 µM,O=C(O)c1csc(N(C(=O)c2ccc(Oc3ccccc3)cc2)C2CCCCC2)n1,
11 µM,C[C@@H]1CCCC[C@H]1N(C(=O)c1ccc(Oc2ccccc2)cc1)c1nc(C(=O)O)cs1 (stereo in doubt; trans),
7 µM,O=C(O)c1cnc(N(C(=O)c2ccc(Oc3ccccc3)cc2)C2CCCCC2)s1,
4.7 µM,CC(C)(C)[C@H]1CC[C@@H](N(C(=O)c2ccc(Oc3ccccc3)cc2)c2nc(C(=O)O)cs2)CC1 (stereo in doubt; trans),
6.5 µM,O=C(O)c1cnc(N(C(=O)c2ccc(OCc3cccc(F)c3)cc2)C2CCCCC2)s1,
9.4 µM,"C[C@H]1CCCC[C@@H]1N(C(=O)c1ccc(Oc2ccccc2)cc1)c1ncc(C(=O)O)s1 (single isomer, unassigned; trans)",
3.1 µM,COc1cccc(Oc2ccc(C(=O)N(c3ncc(C(=O)O)s3)C3CCCCC3)cc2)c1,
5.5 µM,"C[C@@H]1C[C@@H](N(C(=O)c2ccc(Oc3ccccc3)cc2)c2nc(C(=O)O)cs2)CC(C)(C)C1 (single isomer, unassigned)",
4.2 µM,O=C(O)c1cnc(N(C(=O)c2ccc(Oc3ccc(Cl)cc3)cc2)C2CCCCC2)s1,
8.5 µM,COc1ccccc1Oc1ccc(C(=O)N(c2ncc(C(=O)O)s2)C2CCCCC2)cc1,
5.1 µM,O=C(O)c1cnc(N(C(=O)c2ccc(OCc3ccccc3C(F)(F)F)cc2)C2CCCCC2)s1,
6.6 µM,C[C@H]1CC[C@H](N(C(=O)c2ccc(Oc3ccccc3)cc2)c2ncc(C(=O)O)s2)CC1 (stereo in doubt; cis),
13 µM,O=C(O)c1cnc(N(C(=O)c2ccc(Oc3ccccc3)cc2)C2CCSCC2)s1,

IC50 [1],SMILES,further results
2.8 µM,O=C(O)c1cnc(N(C(=O)c2ccc(Oc3cccc(Cl)c3)cc2)C2CCCCC2)s1,
5.4 µM,C[C@H]1CC[C@@H](N(C(=O)c2ccc(Oc3ccccc3)cc2)c2nc(C(=O)O)cs2)CC1 (stereo in doubt; trans),
8.5 µM,COc1ccccc1COc1ccc(C(=O)N(c2ncc(C(=O)O)s2)C2CCCCC2)cc1,
4 µM,O=C(O)c1cnc(N(C(=O)c2ccc(OCc3ccccc3F)cc2)C2CCCCC2)s1,
15 µM,O=C(O)c1cnc(N(C(=O)c2ccc(OCc3ccccn3)cc2)C2CCCCC2)s1,
3.2 µM,COc1cccc(COc2ccc(C(=O)N(c3ncc(C(=O)O)s3)C3CCCCC3)cc2)c1,
3.9 µM,O=C(O)c1cnc(N(C(=O)c2ccc(OCc3ccc(F)cc3)cc2)C2CCCCC2)s1,
5.2 µM,O=C(O)c1cnc(N(C(=O)c2ccc(Oc3cccc(OC(F)(F)F)c3)cc2)C2CCCCC2)s1,
7.6 µM,C[C@@H]1CCCC[C@H]1N(C(=O)c1ccc(Oc2ccccc2)cc1)c1nc(C(=O)O)cs1 (stereo in doubt; cis),
6.5 µM,O=C(O)c1cnc(N(C(=O)c2ccc(OCc3ccccc3)cc2)C2CCCCC2)s1,
3.5 µM,COc1ccc(Oc2ccc(C(=O)N(c3ncc(C(=O)O)s3)C3CCCCC3)cc2)cc1OC,
1.4 µM,O=C(O)c1cnc(N(C(=O)c2ccc(OCc3cccc(C(F)(F)F)c3)cc2)C2CCCCC2)s1,IC50 (Cytochrome P450 2D6): > 30 µM; IC50 (Cytochrome P450 3A4): > 30 µM; Papp [2]: 14.7 ×10⁻⁶ cm/s; CL [3]: 5 lL/min/million
5.5 µM,O=C(O)c1cnc(N(C(=O)c2ccc(OC3CCCCC3)cc2)C2CCCCC2)s1,
5.7 µM,C[C@H]1CC[C@@H](N(C(=O)c2ccc(Oc3ccccc3)cc2)c2nc(C(=O)O)cs2)CC1 (stereo in doubt; cis),
2.6 µM,O=C(O)c1cnc(N(C(=O)c2ccc(Oc3ccc(Cl)c(Cl)c3)cc2)C2CCCCC2)s1,
6.1 µM,"C[C@H]1CCCC[C@@H]1N(C(=O)c1ccc(Oc2ccccc2)cc1)c1ncc(C(=O)O)s1 (single isomer, unassigned; cis)",
5 µM,C[C@H]1CC[C@H](N(C(=O)c2ccc(Oc3ccccc3)cc2)c2ncc(C(=O)O)s2)CC1 (stereo in doubt; trans),
4.4 µM,O=C(O)c1cnc(N(C(=O)c2ccc(Oc3cccc(C(F)(F)F)c3)cc2)C2CCCCC2)s1,

SMILES,IC50 [1],further results
O=C(O)c1cnc(N(C(=O)c2ccc(Oc3ccccc3)cc2)C2CCS(=O)(=O)CC2)s1,> 50 µM,
CC(C)N(C(=O)c1ccc(Oc2ccccc2)cc1)c1ncc(C(=O)O)s1,> 50 µM,
CC(C)N(C(=O)c1ccc(Oc2ccccc2)cc1)c1nc(C(=O)O)cs1,> 50 µM,
O=C(Nc1nc(C(=O)O)cs1)c1ccc(Oc2ccccc2)cc1,> 50 µM,
O=C(Nc1ncc(C(=O)O)s1)c1ccc(Oc2ccccc2)cc1,> 50 µM,
